Activity calls are given as the source filed them. The rule behind the calls is not given here.
Tests used:
[1] = system: Canis familiaris; test: Effective dose required to produce 50% increase of cardiac force in dog after administering ca. 1.875 mg/Kg drug intravenously; assay type: functional; conditions: Canis lupus familiaris, iv
Method in brief: (§1)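 Adult mongrel dogs anesthetized with sodium pentobarbital (45 mg/kg ip) and artificially respired. MAP measured via cannulated femoral artery; HR from cardiotachometer; LV +dP/dtmax via Millar catheter; CF by Walton Brodie strain gauge on right ventricle (baseline tension 100 g). Compound in 10% DMF/saline or HCl salt, infused iv into femoral vein over 5 min per step. Each step given at peak of the prior one; three to four increasing doses. Response expressed as % change from predrug control; n = 1–5 dogs.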

[2] = system: Canis familiaris; test: Mean arterial blood pressure in dog after administering ca. 1.875 mg/Kg drug intravenously.; assay type: functional, Canis lupus familiaris; set-up: unit not given beside the values; method in brief: as §1
[3] = organism: Canis familiaris; test: dP/dt max was determined in dog; assay type: functional, Canis lupus familiaris; set-up: unit not given beside the values; method in brief: as §1
[4] = Relative change in CF was determined by calculating the effective concentration that produced a 50% of maximum increase in tension; assay type: functional, Mustela putorius furo
Method in brief: (§2)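 Ferret papillary muscle in Tyrode's solution with timolol (1×10^-7 M); compound given at cumulative serially increasing concentrations, each read at 15 min. EC50 is the concentration giving 50% of that compound's own maximal tension increase. Estimated graphically from mean data, n ≥ 3.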

[5] = system: Canis familiaris; test: Heart rate in dog after administering ca. 1.875 mg/Kg drug intravenously; assay type: functional, Canis lupus familiaris; method in brief: as §1
[6] = In vitro changes in contractile force (CF) quantitated by determining the maximal increase in isometric tension by using ferret papillary muscle; assay type: functional, Mustela putorius furo, Muscle tissue
Method in brief: (§3)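 Isolated ferret papillary muscle in Tyrode's solution with timolol (1×10^-7 M), equilibrated 2 h. Compound diluted from 1×10^-2 M DMSO stock and added at serially increasing concentrations, up to 10 μM. Isometric tension read 15 min after each addition. Result is maximal increase as % of control tension, from mean of n ≥ 3.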

[7] = system: Canis familiaris; test: Cardiac force in dog after administering ca. 1.875 mg/Kg drug intravenously.; assay type: functional, Canis lupus familiaris; set-up: unit not given beside the values; method in brief: as §1
[8] = organism: Mustela putorius furo; test: In vitro changes in contractile force (CF) quantitated by determining the maximal increase in isometric tension by using ferret papillary muscle.; assay type: functional, tissue-based; conditions: Muscle tissue; method in brief: as §3
[9] = Relative change in CF was determined by calculating the effective concentration that produced a 50% of maximum increase in tension.; assay type: functional, Mustela putorius furo; method in brief: as §2

| SMILES | EC50 [4] [nM] | EC50 [9] | ED50 [1] [mg/kg] | MAP [2] | dP/dt max [3] | Heart rate [5] | Max [6] [%] | Cardiac force [7] | Max [8] |
| --- | --- | --- | --- | --- | --- | --- | --- | --- | --- |
| Nc1nc(SCC(O)CN2CCN(C(c3ccc(F)cc3)c3ccc(F)cc3)CC2)c2[nH]cnc2n1 (centres undefined) | 1900 |  | 0.85 | -9 | 38 | 12 | 74 | 74 |  |
| OC(CSc1ncnc2c1ncn2-c1ccccc1)CN1CCN(C(c2ccc(F)cc2)c2ccc(F)cc2)CC1 (centres undefined) |  | Not Active |  | -3 | 5 | 4 |  | 12 | inactive |
| OC(CSc1[nH]cnc2ncnc1-2)CN1CCN(C(c2ccc(Cl)cc2Cl)c2ccc(Cl)cc2Cl)CC1 (centres undefined) | 1600 |  | 0.9 | -10 | 47 | 6 | 49 | 69 |  |
| OC(CSc1[nH]cnc2ncnc1-2)CN1CCN(C(c2cccc(C(F)(F)F)c2)c2cccc(C(F)(F)F)c2)CC1 (centres undefined) | 3400 |  | 1.1 | 8 | 46 | -6 | 106 | 68 |  |
| COc1cc(OC)c(C(=O)OC(CSc2[nH]cnc3ncnc2-3)CN2CCN(C(c3ccc(F)cc3)c3ccc(F)cc3)CC2)c(OC)c1 (centres undefined) |  | Not Active |  | 0 | 15 | 3 |  | 17 | inactive |
| O=S(=O)(O)OC(CSc1[nH]cnc2ncnc1-2)CN1CCN(C(c2ccc(F)cc2)c2ccc(F)cc2)CC1 (centres undefined) | 390 |  | 0.26 | 6 | 110 | 6 | 57 | 159 |  |
| OC(CSc1[nH]cnc2ncnc1-2)CN1CCN(C(c2ccc(Cl)cc2)c2ccc(Cl)cc2)CC1 (centres undefined) |  |  | 0.33 | 9 | 99 | -4 |  | 151 |  |

The next lines start with results.

| EC50 [4] [nM] | EC50 [9] | SMILES | ED50 [1] [mg/kg] | MAP [2] | dP/dt max [3] | Heart rate [5] | Max [6] [%] | Cardiac force [7] | Max [8] |
| --- | --- | --- | --- | --- | --- | --- | --- | --- | --- |
| 1000 |  | OC(CSc1[nH]cnc2ncnc1-2)CN1CCN(C(c2ccc(C(F)(F)F)cc2)c2ccc(C(F)(F)F)cc2)CC1 (centres undefined) |  | 5 | 47 | 0 | 47 | 71 |  |
| 500 |  | COc1ccc(C(c2ccc(OC)cc2)N2CCN(CC(O)CSc3[nH]cnc4ncnc3-4)CC2)cc1 (centres undefined) |  | -7 | 18 | -2 | 98 | 45 |  |
| 500 |  | OC(CNc1[nH]cnc2ncnc1-2)CN1CCN(C(c2ccc(F)cc2)c2ccc(F)cc2)CC1 (centres undefined) | 0.28 | -2 | 83 | 2 | 86 | 154 |  |
| 600 |  | Cn1cnc2c(SCC(O)CN3CCN(C(c4ccc(F)cc4)c4ccc(F)cc4)CC3)ncnc21 (centres undefined) | 1.9 | -6 | 11 | -2 | 142 | 50 |  |
| 300 |  | OC(CSc1ncnc2[nH]cnc12)CN1CCN(C(c2ccc(F)cc2)c2ccc(F)cc2)CC1 (centres undefined) [CARSATRIN] | 0.15 | -5 | 150 | 0 | 189 | 224 |  |
|  | Not Active | CN(CC(O)CN1CCN(C(c2ccc(F)cc2)c2ccc(F)cc2)CC1)c1[nH]cnc2ncnc1-2 (centres undefined) | 0.74 | 4 | 66 | 7 |  | 82 | inactive |
| 2100 |  | CC(=O)OC(CNc1[nH]cnc2ncnc1-2)CN1CCN(C(c2ccc(F)cc2)c2ccc(F)cc2)CC1 (centres undefined) | 0.27 | -26 | 70 | -12 | 45 | 144 |  |
|  | Not Active | Fc1ccc(C(c2ccc(F)cc2)N2CCN(CCCSc3[nH]cnc4ncnc3-4)CC2)cc1 | 1.3 | -6 | 17 | 2 |  | 38 | inactive |
